Results on two compounds are retold here after ChEMBL document CHEMBL2157870 (J Med Chem, 2012).

≈ marks a conversion by molar mass, not a printed value.

The subject of data set [1] is Plasmodium berghei. Put plainly: Antimalarial activity against Plasmodium berghei NK-65 infected in ICR mouse assessed as survival rate at 100 mg/kg, po administered day 3, 4 and 5 post infection. The data set is classed as functional. The method in brief: (§1)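 Female Swiss outbred ICR mice, 15–20 g, given 1 X 10^6 P. berghei NK-65 infected red cells from donor mice in plasma at day 0 (modified Thompson's test). Patent infection confirmed by tail blood smear on day 3. Oral single daily doses in 0.5% HEC on days 3, 4, 5. Vehicle controls. Survival recorded daily to day 30. Parasitemia from Giemsa thin films on days 3, 6, 13, 20, 27, counting ≥1000 cells.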

Data set [2] has as its system Plasmodium berghei. Put plainly: Antimalarial activity against Plasmodium berghei NK-65 infected in ICR mouse assessed as survival rate at 50 mg/kg, po administered day 3, 4 and 5 post infection. In kind it is functional. The method in brief: as §1
The subject of data set [3] is Plasmodium berghei. The experiment in a line: Antimalarial activity against Plasmodium berghei NK-65 infected in ICR mouse assessed as survival rate at 200 mg/kg, po administered day 3, 4 and 5 post infection. The data set is classed as functional. The method in brief: as §1
Data set [4] addresses Voltage-gated inwardly rectifying potassium channel KCNH2 (Homo sapiens, UniProt Q12809). Put plainly: Inhibition of human ERG by patch clamp assay. In general terms: In patch-clamp work, channel activity is measured electrically.
The subject of data set [5] is Mus musculus. The experiment in a line: Cmax in CD1 mouse at 20 mg/kg, po. In kind it is ADME, organism-based. Also on record: dose 20 mg/kg, route oral. The conditions noted are these: in vivo. The method in brief: (§2)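 Female CD-1 mice, 8 weeks old, were given a single oral gavage dose as a suspension in 0.5% methylcellulose in sterile water. Blood was taken from three mice per time point (5 min–24 hr) into K3EDTA and processed to plasma. After acetonitrile protein precipitation, samples were analysed by LC-MS/MS with a warfarin internal standard. Noncompartmental analysis used linear-up/log-down trapezoidal AUC and at least three non-zero concentrations after Tmax.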

Data set [6] deals with Plasmodium berghei. The experiment in a line: Antimalarial activity against Plasmodium berghei NK-65 infected in ICR mouse assessed as parasitemia level at 200 mg/kg, po administered day 3, 4 and 5 post infection measured up to day 30 by Geimsa staining. The data set is classed as functional. The procedure, abridged: as §1
Data set [7] deals with Mus musculus. Put plainly: Apparent volume of distribution during terminal phase in CD1 mouse at 500 mg/kg, po. In kind it is ADME, organism-based. Also on record: dose 500 mg/kg, route oral. The following applies: mouse, in vivo. The procedure, abridged:
as §2

The nature of data set [8]: Intrinsic clearance in […] mouse liver microsomes at 2 mM. The data set is classed as ADME, Microsome. The conditions noted are these: read-out: CLH.
For data set [9], the system named is BJ. Put plainly: Cytotoxicity against human BJ cells at 25 uM after 72 hrs by celltiter-glo assay. In kind it is cell-based. (In ATP-based viability assays light output follows the ATP content of the culture.)
The subject of data set [10] is Plasmodium falciparum. The experiment in a line: Antimalarial activity against Plasmodium falciparum 3D7 after 72 hrs by MSF assay. The conditions noted are these: 3D7, 72 h. In kind it is functional, organism-based.
Data set [11] concerns HepG2. Put plainly: Cytotoxicity against human HepG2 cells at 25 uM after 72 hrs by celltiter-glo assay. The conditions noted are these: hepg2, 72 h. The data set is classed as cell-based.
Data set [12] relates to Plasmodium berghei. Put plainly: Antimalarial activity against Plasmodium berghei NK-65 infected in ICR mouse assessed as parasitemia level at 100 mg/kg, po administered day 3, 4 and 5 post infection measured up to day 30 by Geimsa staining. In kind it is functional. The method in brief: as §1
Data set [13] can be described thus: Permeability of the compound at 10 uM at pH 7.4 by PAMPA. The conditions noted are these: pH 7.4, 10 µM. In kind it is ADME. The method in brief:
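PAMPA: diluted compound in system solution buffer at pH 7.4 was placed in the donor well over a GIT-lipid-painted membrane, with acceptor solution buffer in the acceptor well. The sandwich was stirred for 30 min with the aqueous boundary layer set to 40 μm. Triplicate.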

Data set [14] relates to Mus musculus. The experiment in a line: Cmax in CD1 mouse at 200 mg/kg, po. The data set is classed as ADME, organism-based. Also on record: dose 200 mg/kg, route oral. The following applies: in vivo. The method in brief: as §2
The subject of data set [15] is Mus musculus. Put plainly: AUC (0 to infinity) in CD1 mouse at 200 mg/kg, po. The data set is classed as ADME, organism-based, Plasma. Also on record: time infinity, dose 200 mg/kg, route oral. The conditions noted are these: in vivo. The procedure, abridged:
as §2

Data set [16] can be described thus: Apparent volume of distribution during terminal phase in CD1 mouse at 200 mg/kg, po. In kind it is ADME, organism-based. Also on record: dose 200 mg/kg, route oral. The conditions noted are these: in vivo, read-out: Vz/F. The procedure, abridged: as §2
Data set [17] relates to Mus musculus. The experiment in a line: Tmax in CD1 mouse at 20 mg/kg, po. Details: dose 20 mg/kg, route oral. In kind it is ADME, organism-based. The conditions noted are these: in vivo. The method in brief: as §2
Data set [18] deals with Mus musculus. Put plainly: Tmax in CD1 mouse at 500 mg/kg, po. In kind it is ADME, organism-based. Also on record: dose 500 mg/kg, route oral. The following applies: in vivo. The method in brief:
as §2

Data set [19] has as its target T1, CYP2D6 (Homo sapiens, UniProt P10635). The experiment in a line: Inhibition of CYP2D6 in human liver microsomes at 10 uM after 20 mins by LC-MS/MS analysis relative to control; values are per cent of control. Background: Liver microsomes are vesicles of endoplasmic reticulum, rich in cytochrome P450 enzymes.
Data set [20] has as its system HEK293. Put plainly: Cytotoxicity against human HEK293 cells at 25 uM after 72 hrs by celltiter-glo assay. The data set is classed as cell-based. The following applies: hek293, 72 h.
Data set [21] in a line: Apparent volume of distribution during terminal phase in CD1 mouse at 20 mg/kg, po. Details: dose 20 mg/kg, route oral. The data set is classed as ADME, organism-based. The following applies: CD1, mouse, in vivo, read-out: Vz/F. The method in brief:
as §2

The subject of data set [22] is Mus musculus. Put plainly: Cmax in CD1 mouse at 500 mg/kg, po. In kind it is ADME, organism-based. The conditions noted are these: in vivo. Details: dose 500 mg/kg, route oral. The method in brief:
as §2

Data set [23] deals with Raji. Put plainly: Cytotoxicity against human Raji cells at 25 uM after 72 hrs by celltiter-glo assay. The data set is classed as cell-based.
The subject of data set [24] is Mus musculus. The experiment in a line: Tmax in CD1 mouse at 200 mg/kg, po. The data set is classed as ADME, organism-based. Also on record: dose 200 mg/kg, route oral. The conditions noted are these: in vivo. The method in brief: as §2
Data set [25] relates to Plasmodium falciparum. The experiment in a line: Antimalarial activity against Plasmodium falciparum K1 after 72 hrs by MSF assay. The data set is classed as functional, organism-based. The conditions noted are these: K1, 72 h.
Data set [26] is described as follows: Solubility of the compound in PBS at 10 mM after 18 hrs by UV spectroscopic analysis. In kind it is physicochemical.
In data set [27] the test system is Mus musculus. The experiment in a line: AUC (0 to infinity) in CD1 mouse at 20 mg/kg, po. In kind it is ADME, organism-based, Plasma. Details: time infinity, dose 20 mg/kg, route oral. The following applies: in vivo. The method in brief: as §2
The test system of data set [28] is Mus musculus. Put plainly: AUC (0 to infinity) in CD1 mouse at 500 mg/kg, po. In kind it is ADME, organism-based, Plasma. Also on record: time infinity, dose 500 mg/kg, route oral. The conditions noted are these: in vivo. The procedure, abridged:
as §2

For data set [29], the target named is T1, CYP2D6. The experiment in a line: Inhibition of CYP2D6 in human liver microsomes at 1 uM after 20 mins by LC-MS/MS analysis relative to control; values are per cent of control.
The subject of data set [30] is hERG. The experiment in a line: Therapeutic index, ratio of IC50 for human ERG to EC50 for Plasmodium falciparum K1. The following applies: read-out: Ratio IC50/EC50.

As usually defined, the IC50 is the point on the concentration scale where inhibition reaches its midpoint. The low end stands for greater potency, the high end for weaker potency. A word on the Cmax: it is the maximum level reached in the sampled fluid or tissue. For orientation: EC90 means the concentration needed for an effect of 90%. A lower EC90 goes with an effect from little substance. One may read the AUC as the area under the concentration-time curve, a measure of exposure. A word on the Tmax: it is the time at which the peak concentration occurs. The term solubility denotes how much of the substance goes into solution per volume.

T1 sequence (P10635 whole entry): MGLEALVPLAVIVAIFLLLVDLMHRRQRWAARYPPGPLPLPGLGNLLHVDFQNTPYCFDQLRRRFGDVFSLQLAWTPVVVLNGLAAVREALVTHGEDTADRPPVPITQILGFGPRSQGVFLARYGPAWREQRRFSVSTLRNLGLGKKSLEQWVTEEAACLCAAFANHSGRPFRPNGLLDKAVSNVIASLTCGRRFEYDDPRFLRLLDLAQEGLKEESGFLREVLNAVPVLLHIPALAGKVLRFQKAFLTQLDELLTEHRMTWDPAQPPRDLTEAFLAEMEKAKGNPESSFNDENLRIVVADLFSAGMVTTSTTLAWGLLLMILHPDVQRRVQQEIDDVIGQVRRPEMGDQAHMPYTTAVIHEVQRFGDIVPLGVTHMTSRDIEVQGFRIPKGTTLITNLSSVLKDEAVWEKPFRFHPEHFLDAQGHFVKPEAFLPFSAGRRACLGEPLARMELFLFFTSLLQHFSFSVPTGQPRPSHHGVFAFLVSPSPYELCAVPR
Chain of Voltage-gated inwardly rectifying potassium channel KCNH2 (Q12809 whole entry): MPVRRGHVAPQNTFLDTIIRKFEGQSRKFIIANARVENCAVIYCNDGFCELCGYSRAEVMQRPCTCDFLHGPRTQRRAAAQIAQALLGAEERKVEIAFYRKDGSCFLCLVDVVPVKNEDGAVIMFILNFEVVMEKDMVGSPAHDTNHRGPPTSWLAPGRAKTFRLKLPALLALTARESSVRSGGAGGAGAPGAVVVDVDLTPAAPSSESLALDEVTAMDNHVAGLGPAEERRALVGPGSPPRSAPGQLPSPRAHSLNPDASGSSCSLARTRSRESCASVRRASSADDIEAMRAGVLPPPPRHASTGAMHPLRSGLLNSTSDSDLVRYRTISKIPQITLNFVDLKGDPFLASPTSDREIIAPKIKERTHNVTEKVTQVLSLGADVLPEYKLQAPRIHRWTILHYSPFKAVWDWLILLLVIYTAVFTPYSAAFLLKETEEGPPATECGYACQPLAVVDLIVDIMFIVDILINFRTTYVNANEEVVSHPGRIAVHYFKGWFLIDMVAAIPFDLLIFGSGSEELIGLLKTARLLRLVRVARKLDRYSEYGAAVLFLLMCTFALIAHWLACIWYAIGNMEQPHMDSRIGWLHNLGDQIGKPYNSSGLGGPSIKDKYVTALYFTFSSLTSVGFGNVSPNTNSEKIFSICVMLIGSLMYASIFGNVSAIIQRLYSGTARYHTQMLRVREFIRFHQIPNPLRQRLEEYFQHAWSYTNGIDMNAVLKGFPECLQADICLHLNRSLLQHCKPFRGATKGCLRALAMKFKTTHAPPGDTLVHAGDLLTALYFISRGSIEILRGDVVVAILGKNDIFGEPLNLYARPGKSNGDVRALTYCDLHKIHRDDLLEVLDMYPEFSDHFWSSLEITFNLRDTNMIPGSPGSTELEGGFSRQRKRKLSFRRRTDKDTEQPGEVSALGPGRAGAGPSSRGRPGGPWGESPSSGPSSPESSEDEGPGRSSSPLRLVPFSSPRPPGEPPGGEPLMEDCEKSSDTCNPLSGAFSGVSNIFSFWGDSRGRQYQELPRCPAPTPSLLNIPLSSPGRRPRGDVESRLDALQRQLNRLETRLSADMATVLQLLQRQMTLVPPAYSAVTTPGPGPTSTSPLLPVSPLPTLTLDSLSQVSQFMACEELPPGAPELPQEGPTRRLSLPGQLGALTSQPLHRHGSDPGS

Take `CCN(CC)CCCC(C)Nc1ccnc2cc(Cl)ccc12` (stereo unspecified) [CHLOROQUINE]: the MST in data set [1] is 22 days; in [2], 17 days.

As to `O=C(CCc1ccccc1)c1ccccc1OCC(O)CN1CCN(C(c2ccccc2)c2ccccc2)CC1` (stereo unspecified), the MST in data set [3] and in data set [1] was 7 days each time. Further, the IC50 in data set [4] was 2600 nM. Further, the results for the Cmax in [5], in [14] and in data set [22] were 73.7 nM, 667 nM and 598 nM, respectively. The Activity in [6] was 55.3%; in data set [9], “Non-toxic”; in [11] it was “Non-toxic”; in [12] it was 53.6%; in [20] it was “Non-toxic”; in [23], “Non-toxic”. In addition, in [7], the Vz/F came out at 2020 L/kg. The CLint scaled in data set [8] was determined as 70 mL/min/kg. The concentration for an effect of 90% (EC90) in data set [10] was determined as 90 nM; in data set [25] it was 100 nM. The compound also came in with a permeability in data set [13] of 2.3 ×10⁻⁶ cm/s. Moreover, the AUC in data set [15] was 3.1 µM·h; in data set [27] it was 0.249 µM·h; in data set [28], 3.37 µM·h. Moreover, the Vd/F in [16] was determined as 603 L/kg; in data set [21], 318 L/kg. Moreover, the figures for the Tmax in [17], in [18] and in data set [24] were 1 h, 1 h and 0.5 h, respectively. This compound also came in with a % activity remaining at 20 min, 10 µM in [19] of 59%. In data set [26], this compound registered a solubility at 18 h, 10000 µM of 0.1 µM (≈ 0.0535 µg/mL). The compound further returned a % activity remaining at 20 min, 1 µM in data set [29] of 76%. Besides, in data set [30], the selectivity ratio stood at 26.
